According to paper PMC4734807 (International Journal of Nanomedicine, 2016):

Experiments:
HCa-F cells = experiment: In vivo therapeutic effect in HCa-F solid tumor-bearing mice; settings: for IR (tumor growth inhibition rate) / Number of natural deaths / Tumor weight / Volume growth (incremental tumor volume): 2 mg/kg iv once per day for 7 days; for IR (tumor growth inhibition rate): by tumor weight; for Number of natural deaths: eight mice per group; for Tumor weight / Volume growth (incremental tumor volume): n=8
In short: (§1)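 Male mice, 6 weeks, implanted subcutaneously in the right axilla with washed HCa-F ascites cells (2.0–2.3×10^7 cells/mL, 0.01 mL/g). At a longest tumour diameter of about 14–16 mm, mice randomised to six groups of eight. Dosing 2 mg/kg RBG-equivalent (5-fluorouracil 2 mg/kg) by tail vein, daily for 7 days, in 20% PEG400/saline vehicle. Volume V=a²×b/2 measured before and after dosing. Tumours weighed; IR from mean weights versus vehicle control. Tumour RBG measured in saline homogenates.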

HepG2 cells = experiment: Cell apoptosis, Annexin V-FITC/PI flow cytometry; type: cell-based, human; settings: 24 hours
In short: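 HepG2 cells grown in high-glucose DMEM with 10% FBS and 1% antibiotics at 37°C, 5% CO2. Seeded at 2×10^5 cells/mL and incubated 24 h. Then exposed 24 h to nanoparticle suspension or drug solution at 1.2, 5 and 20 μg/mL RBG-equivalent, with 5-fluorouracil 20 μg/mL as control. Cells washed in cold PBS and stained with Annexin V-FITC/PI in binding buffer, 15 min at room temperature, then read by flow cytometry.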

In vitro drug release = type: physicochemical; settings: raw RBG
[1] = system: various malignant tumors, such as human hepatocellular carcinoma cells (Bel7402) and human cervical carcinoma cells (HeLa); settings: e.g. Bel7402, HeLa; cited from earlier work
[2] = In vivo therapeutic effect in HCa-F solid tumor-bearing mice; settings: male, mouse, tumor, intravenous, 2 mg/kg
In short: as §1

[3] = In vivo RBG concentrations in plasma and organs, liver-targeting indexes; parameters: species or system Kunming mice; settings: for AUC: iv
In short: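 Male Kunming mice, 6 weeks, about 20.9 g, fasted overnight. Single tail-vein dose of 2 mg/kg RBG-equivalent, given as sonicated nanoparticle suspension or as solution, both in 20% PEG400/saline. Ten mice per group sampled at 0.08–24 h: cardiac blood, liver, heart, spleen, lung and kidney. RBG measured by RP-HPLC. AUC0–24 h by trapezoid method. Re is the AUC ratio of formulation to solution; Te is the liver AUC over the non-target organ AUC.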

LD50 = experiment: LD50; parameters: species or system mice; settings: male, Kunming, mouse, in vivo, iv

With `O=c1[nH]cc(F)c(=O)[nH]1` [FS, 5-fluorouracil] the “IR (tumor growth inhibition rate)” value (HCa-F cells) was 37.19%, the “Number of natural deaths” value (HCa-F cells) was 1 and the Tumor weight (HCa-F cells) was 3.26 ± 0.74 g. The “Volume growth (incremental tumor volume)” value (HCa-F cells) was 3.05±0.72 ^* cm^3, the “Cell ratio, apoptotic cells” value (HepG2 cells; 20 μg/mL) was 14.2±1.2% and the “Cell ratio, necrotic cells” value (HepG2 cells; 20 μg/mL) was 22.3±1.6%. The “Cell ratio, survival cells” value (HepG2 cells; 20 μg/mL) was 63.5±2.0%.

For `C[C@]12CC[C@H](O)C[C@H]1CC[C@@H]1[C@@H]2CC[C@]2(C)[C@@H](c3ccc(=O)oc3)C[C@H]3O[C@]132` [RBG, Resibufogenin], the “Release in the first 2 days” value (In vitro drug release) is listed as 98.78% and the IC50 [1] is listed as 1 to 50 nM.

In the case of `C[C@]12CC[C@H](O)C[C@H]1CC[C@@H]1[C@@H]2CC[C@]2(C)[C@@H](c3ccc(=O)oc3)C[C@H]3O[C@]132` [RS, Resibufogenin], the “IR (tumor growth inhibition rate)” value (HCa-F cells) is reported as 31.60%, the “Number of natural deaths” value (HCa-F cells) is reported as 2 and the Tumor weight (HCa-F cells) is reported as 3.55 ± 0.71 g. For the same compound, the “Volume growth (incremental tumor volume)” value (HCa-F cells) was 3.16±0.78 cm^3, the MRBG in tumor (HCa-F cells; after 7 days of administration, n=6) was 0.19 ± 0.08 µg and the concentration at 7 days [2] was 50 ± 20 ng/g. The “Cell ratio, apoptotic cells” value (HepG2 cells; 1.2 μg/mL) was 21.8±1.5%, the “Cell ratio, necrotic cells” value (HepG2 cells; 1.2 μg/mL) was 1.6±0.8% and the “Cell ratio, survival cells” value (HepG2 cells; 1.2 μg/mL) was 76.6±2.2%. The “Cell ratio, apoptotic cells” value (HepG2 cells; 5 μg/mL) was 33.6±1.6 %, the “Cell ratio, necrotic cells” value (HepG2 cells; 5 μg/mL) was 0.6±0.5% and the “Cell ratio, survival cells” value (HepG2 cells; 5 μg/mL) was 65.8±2.7%. For the same compound, the “Cell ratio, apoptotic cells” value (HepG2 cells; 20 μg/mL) was 45.4±1.7 %, the “Cell ratio, necrotic cells” value (HepG2 cells; 20 μg/mL) was 0.4±0.4% and the “Cell ratio, survival cells” value (HepG2 cells; 20 μg/mL) was 54.2±1.9%. The “Te (targeting efficiency), liver versus heart” value ([3]; AUC liver / AUC heart) was 0.6, the “Te (targeting efficiency), liver versus kidney” value ([3]; AUC liver / AUC kidney) was 0.8 and the “Te (targeting efficiency), liver versus lung” value ([3]; AUC liver / AUC lung) was 0.8. For the same compound, the “Te (targeting efficiency), liver versus spleen” value ([3]; AUC liver / AUC spleen) was 1.0, the “Te (targeting efficiency), overall statement” value ([3]; liver versus plasma and other organs) was < 1 and the AUC ([3]; male, Kunming, mouse, heart, 2 mg/kg) was 3700 ± 900 ng·h/mL. For the same compound, the AUC ([3]; male, Kunming, mouse, kidney, 2 mg/kg) was 2700 ± 1000 ng·h/mL, the AUC ([3]; male, Kunming, mouse, liver, 2 mg/kg) was 2100 ± 900 ng·h/mL and the Kp ([3]; male, Kunming, mouse, liver/plasma, intravenous, 2 mg/kg) was 0.1. For the same compound, the AUC ([3]; male, Kunming, mouse, lung, 2 mg/kg) was 2500 ± 800 ng·h/mL, the AUC ([3]; male, Kunming, mouse, plasma, 2 mg/kg) was 18600 ± 2100 ng·h/mL and the AUC ([3]; male, Kunming, mouse, spleen, 2 mg/kg) was 2200 ± 600 ng·h/mL. For the same compound, the “Retention (slow release) time of RBG in liver” value ([3]; mice, iv 2 mg/kg RBG) was 1 h and the LD50 (LD50) was 18.9 mg/kg.
